According to ChEMBL document CHEMBL3046613 (J Agric Food Chem, 2010):
Converted amounts (≈) assume the structure as drawn. Structures can show the parent of a compound that is named as a salt.

Tests used:
Tobacco mosaic virus [1] = experiment: Antiviral activity against Tobacco mosaic virus (TMV) inoculated on fresh tobacco leaves followed by dipping into compound solution at 250 ug/mL for 20 min and measured 72 hr post compound treatment by half-leaf method; type: functional
Outline: (§1)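 Half-leaf method. Fresh tobacco leaves at the 5-6 growth stage were inoculated by juice-leaf rubbing with TMV at 5.88 × 10-2 μg/mL. Leaves were cut into halves along the main vein. Each half was immersed for 20 min in compound solution or in double-distilled water, then cultured at 25 °C for 72 h. Each concentration was run at least three times.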

Tobacco mosaic virus [2] = experiment: Antiviral activity against Tobacco mosaic virus (TMV) inoculated on fresh tobacco leaves followed by dipping into compound solution for 20 min and measured 72 hr post compound treatment by half-leaf method; type: functional, organism-based; outline: as §1
Tobacco mosaic virus [3] = experiment: Antiviral activity against Tobacco mosaic virus (TMV) inoculated on fresh tobacco leaves followed by dipping into compound solution at 25 ug/mL for 20 min and measured 72 hr post compound treatment by half-leaf method; type: functional; outline: as §1
Tobacco mosaic virus [4] = experiment: Antiviral activity against Tobacco mosaic virus (TMV) inoculated on fresh tobacco leaves followed by dipping into compound solution at 125 ug/mL for 20 min and measured 72 hr post compound treatment by half-leaf method; type: functional; outline: as §1
Tobacco mosaic virus [5] = experiment: Antiviral activity against Tobacco mosaic virus (TMV) inoculated on fresh tobacco leaves followed by dipping into compound solution at 500 ug/mL for 20 min and measured 72 hr post compound treatment by half-leaf method; type: functional; outline: as §1
Tobacco mosaic virus [6] = experiment: Antiviral activity against Tobacco mosaic virus (TMV) inoculated on whole Nicotiana tabacum leaves followed by smearing with 500 ug/mL compound solution on left side of leaves assessed as viral infection curative effect measured 3 to 4 days post viral infection; type: functional
Outline: (§2)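 Whole growing N. tabacum L. leaves of the same age were dip-inoculated with TMV at 6.0 × 10-3 mg/mL.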

Tobacco mosaic virus [7] = experiment: Antiviral activity against Tobacco mosaic virus (TMV) pre-treated with 500 ug/mL compound for 30 min followed by inoculation on left side of Nicotiana tabacum leaves assessed as virus inactivation effect measured 3 to 4 days post viral infection; type: functional
Outline: (§3)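 TMV was mixed with an equal volume of compound solution for 30 min, then inoculated on the left half of N. tabacum L. leaves. A solvent-plus-virus mixture was inoculated on the right half as control. Local lesions were counted 3-4 days after inoculation. Each compound was run in three replicates.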

Tobacco mosaic virus [8] = experiment: Antiviral activity against Tobacco mosaic virus (TMV) inoculated on 500 ug/mL compound smeared Nicotiana tabacum leaves assessed as protective effect against viral infection measured 3 to 4 days post viral infection; type: functional
Outline: (§4)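 N. tabacum L. leaves of the same age were used. Compound solution was smeared on the left half and solvent control on the right half. Leaves were inoculated with TMV 12 h later.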

Tobacco mosaic virus [9] = experiment: Antiviral activity against Tobacco mosaic virus (TMV) inoculated on whole Nicotiana tabacum leaves followed by smearing with 100 ug/mL compound solution on left side of leaves assessed as viral infection curative effect measured 3 to 4 days post viral infection; type: functional; outline: as §2
Tobacco mosaic virus [10] = experiment: Antiviral activity against Tobacco mosaic virus (TMV) pre-treated with 100 ug/mL compound for 30 min followed by inoculation on left side of Nicotiana tabacum leaves assessed as virus inactivation effect measured 3 to 4 days post viral infection; type: functional; outline: as §3
Tobacco mosaic virus [11] = experiment: Antiviral activity against Tobacco mosaic virus (TMV) inoculated on fresh tobacco leaves followed by dipping into compound solution at 50 ug/mL for 20 min and measured 72 hr post compound treatment by half-leaf method; type: functional; outline: as §1
Tobacco mosaic virus [12] = experiment: Antiviral activity against Tobacco mosaic virus (TMV) inoculated on 100 ug/mL compound smeared Nicotiana tabacum leaves assessed as protective effect against viral infection measured 3 to 4 days post viral infection; type: functional; outline: as §4
Tobacco mosaic virus [13] = experiment: Antiviral activity against Tobacco mosaic virus (TMV) inoculated on fresh tobacco leaves followed by dipping into compound solution at 5 ug/mL for 20 min and measured 72 hr post compound treatment by half-leaf method; type: functional; outline: as §1
Tobacco mosaic virus [14] = experiment: Antiviral activity against Tobacco mosaic virus (TMV) inoculated on fresh tobacco leaves followed by dipping into compound solution at 100 ug/mL for 20 min and measured 72 hr post compound treatment by half-leaf method; type: functional; outline: as §1
Tobacco mosaic virus [15] = experiment: Antiviral activity against Tobacco mosaic virus (TMV) inoculated on fresh tobacco leaves followed by dipping into compound solution at 40 ug/mL for 20 min and measured 72 hr post compound treatment by half-leaf method; type: functional; conditions: for inhibition at 40 µg/mL: Tobacco mosaic virus; outline: as §1

CNCC(=O)N[C@@H](CO)C(=O)N[C@H]1[C@H](O)[C@@H](O)[C@H](n2ccc(N)nc2=O)O[C@@H]1C(N)=O [NINGNANMYCIN]
inhibition at 250 µg/mL (Tobacco mosaic virus [1]): 42.1% | EC50 (Tobacco mosaic virus [2]): 440 µg/mL (≈ 992 µM) | inhibition at 25 µg/mL (Tobacco mosaic virus [3]): 28.2% | inhibition at 125 µg/mL (Tobacco mosaic virus [4]): 27% | inhibition at 500 µg/mL (Tobacco mosaic virus [5]): 59.3% | Activity (Tobacco mosaic virus [6]): 23% | Activity (Tobacco mosaic virus [7]): 50.5% | Activity (Tobacco mosaic virus [8]): 51.3%

COc1cc2c3c(c4cc(OC)c(OC)cc4c2cc1OC)CN1CCCC1C3.O=C(O)c1cc(S(=O)(=O)O)ccc1O (stereo unspecified)
Activity (Tobacco mosaic virus [9]): 62.1% | EC50 (Tobacco mosaic virus [2]): 21.3 µg/mL | Activity (Tobacco mosaic virus [10]): 42.2% | inhibition at 50 µg/mL (Tobacco mosaic virus [11]): 79.9% | inhibition at 25 µg/mL (Tobacco mosaic virus [3]): 35.7% | Activity (Tobacco mosaic virus [12]): 38.6% | inhibition at 5 µg/mL (Tobacco mosaic virus [13]): 15.6% | inhibition at 100 µg/mL (Tobacco mosaic virus [14]): 92.8%

COc1cc2c3c(c4cc(OC)c(OC)cc4c2cc1OC)CN1CCCC1C3.O=C(O)CC(O)(CC(=O)O)C(=O)O (stereo unspecified)
inhibition (INH) (Tobacco mosaic virus [15]): 65.2%

COc1cc2c3c(c4cc(OC)c(OC)cc4c2cc1OC)CN1CCCC1C3 (stereo unspecified) [TYLOPHORINE 2-HYDROXYSUCCINIC ACID SALT]
inhibition at 40 µg/mL (Tobacco mosaic virus [15]): 69.1%

COc1cc2c3c(c4cc(OC)c(OC)cc4c2cc1OC)CN1CCCC1C3.Nc1ccc(S(=O)(=O)O)cc1 (stereo unspecified) [TYLOPHORINE P-AMINOBENZENESULFONIC ACID SALT]
Activity (Tobacco mosaic virus [9]): 34.5% | EC50 (Tobacco mosaic virus [2]): 14.3 µg/mL | Activity (Tobacco mosaic virus [10]): 75.6% | inhibition at 50 µg/mL (Tobacco mosaic virus [11]): 74.3% | inhibition at 25 µg/mL (Tobacco mosaic virus [3]): 58.8% | Activity (Tobacco mosaic virus [12]): 38.6% | inhibition at 5 µg/mL (Tobacco mosaic virus [13]): 31.4% | inhibition at 100 µg/mL (Tobacco mosaic virus [14]): 80.9%

COc1ccc2c3c(c4cc(OC)c(OC)cc4c2c1)CC1CCCN1C3 (racemic) [(+/-)-ANTOFINE]
Activity (Tobacco mosaic virus [9]): 54.4% | EC50 (Tobacco mosaic virus [2]): < 25 µg/mL | Activity (Tobacco mosaic virus [10]): 66.3% | inhibition at 50 µg/mL (Tobacco mosaic virus [11]): 69.7% | inhibition at 25 µg/mL (Tobacco mosaic virus [3]): 68.8% | Activity (Tobacco mosaic virus [12]): 26.7% | inhibition at 5 µg/mL (Tobacco mosaic virus [13]): 56.7% | inhibition at 100 µg/mL (Tobacco mosaic virus [14]): 80.7%

COc1ccc2c3c(c4cc(OC)c(OC)cc4c2c1)CN1CCCC1C3 (racemic) [(+/-)-DEOXYTYLOPHORININE]
Activity (Tobacco mosaic virus [9]): 26.1% | EC50 (Tobacco mosaic virus [2]): < 25 µg/mL | inhibition at 40 µg/mL (Tobacco mosaic virus [15]): 79.2% | Activity (Tobacco mosaic virus [10]): 67.4% | inhibition at 50 µg/mL (Tobacco mosaic virus [11]): 66.7% | inhibition at 25 µg/mL (Tobacco mosaic virus [3]): 65% | Activity (Tobacco mosaic virus [12]): 60% | inhibition at 100 µg/mL (Tobacco mosaic virus [14]): 75%

COc1cc(/C=C/C(=O)O)ccc1O.COc1cc2c3c(c4cc(OC)c(OC)cc4c2cc1OC)CN1CCCC1C3 (stereo unspecified)
Activity (Tobacco mosaic virus [9]): 13.8% | EC50 (Tobacco mosaic virus [2]): 40.3 µg/mL | Activity (Tobacco mosaic virus [10]): 51.1% | inhibition at 50 µg/mL (Tobacco mosaic virus [11]): 68.5% | inhibition at 25 µg/mL (Tobacco mosaic virus [3]): 18.5% | Activity (Tobacco mosaic virus [12]): 45.5% | inhibition at 5 µg/mL (Tobacco mosaic virus [13]): 15.7% | inhibition at 100 µg/mL (Tobacco mosaic virus [14]): 72.2%

CC1(C)C2CC[C@]1(S(=O)(=O)O)C(=O)C2.COc1cc2c3c(c4cc(OC)c(OC)cc4c2cc1OC)CN1CCCC1C3 (stereo unspecified)
Activity (Tobacco mosaic virus [9]): 65.5% | EC50 (Tobacco mosaic virus [2]): 23.6 µg/mL | Activity (Tobacco mosaic virus [10]): 55.6% | inhibition at 50 µg/mL (Tobacco mosaic virus [11]): 60.6% | inhibition at 25 µg/mL (Tobacco mosaic virus [3]): 42.4% | Activity (Tobacco mosaic virus [12]): 47.7% | inhibition at 5 µg/mL (Tobacco mosaic virus [13]): 32.3% | inhibition at 100 µg/mL (Tobacco mosaic virus [14]): 73.9%

COc1cc2c3c(c4cc(OC)c(OC)cc4c2cc1OC)CN1CCCC1C3.O=C(O)c1ccc(O)cc1 (stereo unspecified) [TYLOPHORINE P-HYDROXYBENZOIC ACID SALT]
Activity (Tobacco mosaic virus [9]): 42.9% | EC50 (Tobacco mosaic virus [2]): 7.7 µg/mL | Activity (Tobacco mosaic virus [10]): 60.9% | inhibition at 50 µg/mL (Tobacco mosaic virus [11]): 70% | inhibition at 25 µg/mL (Tobacco mosaic virus [3]): 54.7% | Activity (Tobacco mosaic virus [12]): 54.9% | inhibition at 5 µg/mL (Tobacco mosaic virus [13]): 50% | inhibition at 100 µg/mL (Tobacco mosaic virus [14]): 84.9%
